Laboratory results from BindingDB's records for doi:10.1021/jm991078x (Insituto De Qu?mica M?dica (Csic), 1999).

What was measured:
[1] = biological target: T1, Cholecystokinin receptor type A (Rattus norvegicus, UniProt P30551); experiment: Binding affinity by competitive inhibition of the radioligand [3H]pCCK-8 at Cholecystokinin type A receptor from rat pancreas
T1 sequence (P30551 whole entry): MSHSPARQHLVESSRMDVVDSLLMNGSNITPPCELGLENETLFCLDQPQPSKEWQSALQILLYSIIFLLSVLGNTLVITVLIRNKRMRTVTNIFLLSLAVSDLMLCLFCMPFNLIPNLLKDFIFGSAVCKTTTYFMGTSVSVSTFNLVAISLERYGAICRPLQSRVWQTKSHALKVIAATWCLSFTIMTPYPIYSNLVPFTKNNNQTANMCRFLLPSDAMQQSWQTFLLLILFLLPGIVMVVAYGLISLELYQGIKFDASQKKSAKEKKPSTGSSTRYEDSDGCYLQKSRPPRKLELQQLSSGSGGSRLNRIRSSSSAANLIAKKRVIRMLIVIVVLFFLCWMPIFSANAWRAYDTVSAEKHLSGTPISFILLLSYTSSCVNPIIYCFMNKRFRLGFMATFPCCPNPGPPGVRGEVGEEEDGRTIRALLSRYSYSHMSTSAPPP
How it was run: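 Rat pancreas homogenized in Pipes HCl pH 6.5 with 30 mM MgCl2, centrifuged twice at 50000g, 4 °C. Membranes (0.2 mg protein/tube) incubated with 0.5 nM [3H]pCCK-8 plus bacitracin and soybean trypsin inhibitor (0.2 mg/mL each) for 120 min at 25 °C. […]. Seven concentrations in triplicate, at least three experiments.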

[2] = biological target: T2, Gastrin/cholecystokinin type B receptor (Rattus norvegicus, UniProt P30553); experiment: Binding affinity by competitive inhibition of the radioligand [3H]pCCK-8 at Cholecystokinin type B receptor from rat cerebral cortex membrane
T2 sequence (P30553 whole entry): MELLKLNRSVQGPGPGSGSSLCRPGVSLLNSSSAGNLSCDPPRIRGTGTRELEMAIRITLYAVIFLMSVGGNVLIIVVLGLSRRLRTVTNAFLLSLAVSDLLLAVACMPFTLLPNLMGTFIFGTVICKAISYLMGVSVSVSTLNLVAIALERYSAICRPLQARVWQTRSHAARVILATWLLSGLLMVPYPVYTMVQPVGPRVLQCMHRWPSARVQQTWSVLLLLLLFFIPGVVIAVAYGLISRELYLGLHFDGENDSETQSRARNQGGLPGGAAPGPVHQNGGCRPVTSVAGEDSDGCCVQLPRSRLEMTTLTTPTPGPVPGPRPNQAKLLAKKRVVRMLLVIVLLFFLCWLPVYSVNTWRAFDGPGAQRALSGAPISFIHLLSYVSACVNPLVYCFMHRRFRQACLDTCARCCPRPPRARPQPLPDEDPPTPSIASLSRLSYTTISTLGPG

IC50 [1] [µM] | IC50 [2] [µM] | Structure (SMILES)
> 1 | > 10 | O=C(Cc1c[nH]c2ccccc12)N[C@H]1CCCN2C(=O)N(Cc3ccccc3)C(=O)C[C@@H]12 [N-((4aS,5S)-2-Benzyl-1,3-dioxo-octahydro-pyrido[1,2-c]pyrimidin-5-yl)-2-(1H-indol-3-yl)-acetamide; compound with 1H-indole-3-carboxylic acid ((4aR,5R)-2-benzyl-1,3-dioxo-octahydro-pyrido[1,2-c]pyrimidin-5-yl)-amide]
> 1 | > 10 | O=C(N[C@H]1CCCN2C(=O)N(Cc3ccccc3)C(=O)C[C@H]12)c1cc2ccccc2[nH]1
